Results from ChEMBL document CHEMBL1135766, “Synthesis of conformationally constrained analogues of linezolid: structure-activity relationship (SAR) studies on selected novel tricyclic oxazolidinones” (2002).
≈ marks a conversion by molar mass, not a printed value.

What was measured:
Enterococcus faecalis [1] = assay: In vitro antibacterial activity against Enterococcus faecalis ATCC 29212 (E. f. 153) vancomycin sensitive; type: functional
In short: (§1)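 Broth microdilution per NCCLS guidelines in Mueller Hinton medium. Doubling dilutions 256–1 μg/mL; inoculum (1–5) × 10⁵ CFU/mL; plates incubated overnight at 35 °C in ambient air. MIC read as the lowest concentration giving complete growth inhibition. Linezolid and vancomycin served as controls.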

Staphylococcus aureus [2] = assay: In vitro antibacterial activity against methicillin resistant Staphylococcus aureus ATCC 33591 (S. a. 019); type: functional
In short: (§2)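 Broth microdilution MIC per NCCLS guidelines in Mueller Hinton medium. Doubling dilutions from 256 to 1 μg/mL, inoculum (1–5) × 10⁵ CFU/mL, incubated overnight in ambient air at 35 °C. MIC is the lowest concentration giving complete growth inhibition. Linezolid and vancomycin served as controls.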

Enterococcus faecium = assay: In vitro antibacterial activity against Enterococcus faecium ATCC 12202 (E.fm 154) vancomycin resistant; type: functional, enterococcus fecium; in short: as §2
Enterococcus faecalis [3] = assay: In vitro antibacterial activity against Enterococcus faecalis ATCC 29212 (E. f. 034) vancomycin sensitive; type: functional; in short: as §2
Staphylococcus aureus [4] = assay: In vitro antibacterial activity against Staphylococcus aureus ATCC 29213 (S. a. 035); type: functional; in short: as §1
Staphylococcus aureus [5] = assay: In vitro antibacterial activity against Staphylococcus aureus ATCC 49951 (S. a. 213); type: functional; in short: as §2
Mus musculus [6] = assay: In vivo antibacterial activity in a murine systemic infection model; type: functional
In short: (§3)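 Female Swiss Albino mice (22–25 g, n = 6) were infected intraperitoneally with 0.5 mL S. aureus ATCC 29213. The inoculum was grown 2–3 h at 35 °C in BHI broth and adjusted to 100 × LD50 in 5% hog gastric mucin. Compound was suspended in 0.25% carboxymethyl cellulose and given orally 1 and 6 h post-infection; controls received saline. Cumulative mortality was scored over 48 h, and ED50 was derived by linear regression.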

Enterococcus faecalis [7] = assay: In vitro antibacterial activity against Enterococcus faecalis NCTC 12201 (E. f. 153) vancomycin resistant; type: functional; in short: as §2
Mus musculus [8] = assay: In vivo antibacterial activity in a murine systemic infection model (95%confidence limits); type: functional; in short: as §3

SMILES: CC(C)O/C(S)=N\C[C@H]1CN(c2cc(F)c3c(c2)OC[C@@H]2CCCN32)C(=O)O1
- MIC (Enterococcus faecalis [1]): 8 µg/mL (≈ 19.5 µM)
- MIC (Staphylococcus aureus [2]): 8 µg/mL (≈ 19.5 µM)
- MIC (Enterococcus faecium): 8 µg/mL (≈ 19.5 µM)
- MIC (Enterococcus faecalis [3]): 8 µg/mL (≈ 19.5 µM)
- MIC (Staphylococcus aureus [4]): 8 µg/mL (≈ 19.5 µM)
- MIC (Staphylococcus aureus [5]): 8 µg/mL (≈ 19.5 µM)

SMILES: C/C(S)=N\C[C@H]1CN(c2cc(F)c3c(c2)OC[C@@H]2CCCN32)C(=O)O1
- ED50 (Mus musculus [6]): 30 mg/kg
- MIC (Staphylococcus aureus [2]): 0.5 µg/mL (≈ 1.37 µM)
- MIC (Enterococcus faecium): 1 µg/mL (≈ 2.74 µM)
- MIC (Enterococcus faecalis [3]): 1 µg/mL (≈ 2.74 µM)
- MIC (Staphylococcus aureus [4]): 0.5 µg/mL (≈ 1.37 µM)
- MIC (Enterococcus faecalis [7]): 1 µg/mL (≈ 2.74 µM)
- MIC (Staphylococcus aureus [5]): 0.5 µg/mL (≈ 1.37 µM)

SMILES: CC/C(S)=N\C[C@H]1CN(c2cc(F)c3c(c2)OC[C@@H]2CCCN32)C(=O)O1
- ED50 (Mus musculus [6]): 30 mg/kg
- MIC (Staphylococcus aureus [2]): 0.5 µg/mL (≈ 1.32 µM)
- MIC (Enterococcus faecium): 0.5 µg/mL (≈ 1.32 µM)
- MIC (Enterococcus faecalis [3]): 0.5 µg/mL (≈ 1.32 µM)
- MIC (Staphylococcus aureus [4]): 1 µg/mL (≈ 2.64 µM)
- MIC (Enterococcus faecalis [7]): 0.5 µg/mL (≈ 1.32 µM)
- MIC (Staphylococcus aureus [5]): 0.5 µg/mL (≈ 1.32 µM)

SMILES: O=C(CCl)NC[C@H]1CN(c2cc(F)c3c(c2)OC[C@@H]2CCCN32)C(=O)O1
- MIC (Enterococcus faecalis [1]): 2 µg/mL (≈ 5.21 µM)
- MIC (Staphylococcus aureus [2]): 1 µg/mL (≈ 2.61 µM)
- MIC (Enterococcus faecium): 2 µg/mL (≈ 5.21 µM)
- MIC (Enterococcus faecalis [3]): 2 µg/mL (≈ 5.21 µM)
- MIC (Staphylococcus aureus [4]): 1 µg/mL (≈ 2.61 µM)

SMILES: CCCCO/C(S)=N\C[C@H]1CN(c2cc(F)c3c(c2)OC[C@@H]2CCCN32)C(=O)O1
- MIC (Enterococcus faecalis [1]): > 32 µg/mL
- MIC (Staphylococcus aureus [2]): > 32 µg/mL
- MIC (Enterococcus faecium): > 32 µg/mL
- MIC (Enterococcus faecalis [3]): > 32 µg/mL
- MIC (Staphylococcus aureus [4]): > 32 µg/mL
- MIC (Staphylococcus aureus [5]): > 32 µg/mL

SMILES: CCOC(=O)NC[C@H]1CN(c2cc(F)c3c(c2)OC[C@@H]2CCCN32)C(=O)O1
- MIC (Staphylococcus aureus [2]): 8 µg/mL (≈ 21.1 µM)
- MIC (Enterococcus faecium): 8 µg/mL (≈ 21.1 µM)
- MIC (Enterococcus faecalis [3]): 8 µg/mL (≈ 21.1 µM)
- MIC (Staphylococcus aureus [4]): 8 µg/mL (≈ 21.1 µM)
- MIC (Enterococcus faecalis [7]): 8 µg/mL (≈ 21.1 µM)
- MIC (Staphylococcus aureus [5]): 8 µg/mL (≈ 21.1 µM)

SMILES: O=C1O[C@@H](C/N=C(/S)N2CCCC2)CN1c1cc(F)c2c(c1)OC[C@@H]1CCCN21
- MIC (Staphylococcus aureus [2]): 32 µg/mL (≈ 76.1 µM)
- MIC (Enterococcus faecium): 32 µg/mL (≈ 76.1 µM)
- MIC (Enterococcus faecalis [3]): 32 µg/mL (≈ 76.1 µM)
- MIC (Staphylococcus aureus [4]): 32 µg/mL (≈ 76.1 µM)
- MIC (Enterococcus faecalis [7]): 32 µg/mL (≈ 76.1 µM)
- MIC (Staphylococcus aureus [5]): 32 µg/mL (≈ 76.1 µM)

SMILES: CC(C)C(=O)NC[C@H]1CN(c2ccc3c(c2)OC[C@@H]2CCCN32)C(=O)O1
- MIC (Staphylococcus aureus [2]): 8 µg/mL (≈ 22.3 µM)
- MIC (Enterococcus faecium): 32 µg/mL (≈ 89 µM)
- MIC (Enterococcus faecalis [3]): 32 µg/mL (≈ 89 µM)
- MIC (Staphylococcus aureus [4]): 16 µg/mL (≈ 44.5 µM)
- MIC (Enterococcus faecalis [7]): 32 µg/mL (≈ 89 µM)

SMILES: CO/C(S)=N\C[C@H]1CN(c2cc(F)c3c(c2)OC[C@@H]2CCCN32)C(=O)O1
- MIC (Enterococcus faecalis [1]): 0.5 µg/mL (≈ 1.31 µM)
- MIC (Staphylococcus aureus [2]): 0.5 µg/mL (≈ 1.31 µM)
- MIC (Enterococcus faecium): 0.5 µg/mL (≈ 1.31 µM)
- MIC (Enterococcus faecalis [3]): 0.5 µg/mL (≈ 1.31 µM)
- MIC (Staphylococcus aureus [4]): 1 µg/mL (≈ 2.62 µM)
- ED50 (Mus musculus [8]): 4.85 mg/kg
- MIC (Staphylococcus aureus [5]): 1 µg/mL (≈ 2.62 µM)

SMILES: C=CC(=O)NC[C@H]1CN(c2cc(F)c3c(c2)OC[C@@H]2CCCN32)C(=O)O1
- ED50 (Mus musculus [6]): 30 mg/kg
- MIC (Staphylococcus aureus [2]): 4 µg/mL (≈ 11.1 µM)
- MIC (Enterococcus faecium): 4 µg/mL (≈ 11.1 µM)
- MIC (Enterococcus faecalis [3]): 4 µg/mL (≈ 11.1 µM)
- MIC (Staphylococcus aureus [4]): 4 µg/mL (≈ 11.1 µM)
- MIC (Enterococcus faecalis [7]): 4 µg/mL (≈ 11.1 µM)
- MIC (Staphylococcus aureus [5]): 4 µg/mL (≈ 11.1 µM)

SMILES: C=CC(=O)NC[C@H]1CN(c2ccc3c(c2)OC[C@@H]2CCCN32)C(=O)O1
- MIC (Staphylococcus aureus [2]): 4 µg/mL (≈ 11.6 µM)
- MIC (Enterococcus faecium): 8 µg/mL (≈ 23.3 µM)
- MIC (Enterococcus faecalis [3]): 8 µg/mL (≈ 23.3 µM)
- MIC (Staphylococcus aureus [4]): 8 µg/mL (≈ 23.3 µM)
- MIC (Enterococcus faecalis [7]): 8 µg/mL (≈ 23.3 µM)

SMILES: O=C1O[C@@H](C/N=C(/S)N2CCSCC2)CN1c1cc(F)c2c(c1)OC[C@@H]1CCCN21
- MIC (Staphylococcus aureus [2]): 16 µg/mL (≈ 35.4 µM)
- MIC (Enterococcus faecium): 16 µg/mL (≈ 35.4 µM)
- MIC (Enterococcus faecalis [3]): 16 µg/mL (≈ 35.4 µM)
- MIC (Staphylococcus aureus [4]): 16 µg/mL (≈ 35.4 µM)
- MIC (Enterococcus faecalis [7]): 16 µg/mL (≈ 35.4 µM)
- MIC (Staphylococcus aureus [5]): 16 µg/mL (≈ 35.4 µM)

SMILES: CS/C(S)=N\C[C@H]1CN(c2cc(F)c3c(c2)OC[C@@H]2CCCN32)C(=O)O1
- MIC (Enterococcus faecalis [1]): 1 µg/mL (≈ 2.52 µM)
- MIC (Staphylococcus aureus [2]): 1 µg/mL (≈ 2.52 µM)
- MIC (Enterococcus faecalis [3]): 1 µg/mL (≈ 2.52 µM)
- MIC (Staphylococcus aureus [4]): 2 µg/mL (≈ 5.03 µM)
- ED50 (Mus musculus [8]): 30 mg/kg
- MIC (Enterococcus faecalis [7]): 1 µg/mL (≈ 2.52 µM)
- MIC (Staphylococcus aureus [5]): 1 µg/mL (≈ 2.52 µM)

SMILES: O=C(NC[C@H]1CN(c2ccc3c(c2)OC[C@@H]2CCCN32)C(=O)O1)C(Cl)Cl
- MIC (Enterococcus faecalis [1]): 8 µg/mL (≈ 20 µM)
- MIC (Staphylococcus aureus [2]): 4 µg/mL (≈ 9.99 µM)
- MIC (Enterococcus faecium): 8 µg/mL (≈ 20 µM)
- MIC (Enterococcus faecalis [3]): 8 µg/mL (≈ 20 µM)
- MIC (Staphylococcus aureus [4]): 4 µg/mL (≈ 9.99 µM)

SMILES: O=CNC[C@H]1CN(c2ccc3c(c2)OC[C@@H]2CCCN32)C(=O)O1
- MIC (Staphylococcus aureus [2]): 4 µg/mL (≈ 12.6 µM)
- MIC (Enterococcus faecium): 16 µg/mL (≈ 50.4 µM)
- MIC (Enterococcus faecalis [3]): 16 µg/mL (≈ 50.4 µM)
- MIC (Staphylococcus aureus [4]): 8 µg/mL (≈ 25.2 µM)
- MIC (Enterococcus faecalis [7]): 16 µg/mL (≈ 50.4 µM)

SMILES: O=C1O[C@@H](C/N=C/S)CN1c1cc(F)c2c(c1)OC[C@@H]1CCCN21
- ED50 (Mus musculus [6]): 9.07 mg/kg
- MIC (Staphylococcus aureus [2]): 1 µg/mL (≈ 2.85 µM)
- MIC (Enterococcus faecium): 2 µg/mL (≈ 5.69 µM)
- MIC (Enterococcus faecalis [3]): 1 µg/mL (≈ 2.85 µM)
- MIC (Staphylococcus aureus [4]): 1 µg/mL (≈ 2.85 µM)
- MIC (Enterococcus faecalis [7]): 1 µg/mL (≈ 2.85 µM)
- MIC (Staphylococcus aureus [5]): 1 µg/mL (≈ 2.85 µM)

SMILES: CCCCC(=O)NC[C@H]1CN(c2cc(F)c3c(c2)OC[C@@H]2CCCN32)C(=O)O1
- MIC (Staphylococcus aureus [2]): 8 µg/mL (≈ 20.4 µM)
- MIC (Enterococcus faecium): 32 µg/mL (≈ 81.7 µM)
- MIC (Enterococcus faecalis [3]): 16 µg/mL (≈ 40.9 µM)
- MIC (Staphylococcus aureus [4]): 16 µg/mL (≈ 40.9 µM)
- MIC (Enterococcus faecalis [7]): 16 µg/mL (≈ 40.9 µM)
- MIC (Staphylococcus aureus [5]): 16 µg/mL (≈ 40.9 µM)

SMILES: CCC(=O)NC[C@H]1CN(c2cc(F)c3c(c2)OC[C@@H]2CCCN32)C(=O)O1
- ED50 (Mus musculus [6]): 16 mg/kg
- MIC (Staphylococcus aureus [2]): 2 µg/mL (≈ 5.5 µM)
- MIC (Enterococcus faecium): 8 µg/mL (≈ 22 µM)
- MIC (Enterococcus faecalis [3]): 4 µg/mL (≈ 11 µM)
- MIC (Staphylococcus aureus [4]): 4 µg/mL (≈ 11 µM)
- MIC (Enterococcus faecalis [7]): 8 µg/mL (≈ 22 µM)
- MIC (Staphylococcus aureus [5]): 4 µg/mL (≈ 11 µM)

SMILES: O=CNC[C@H]1CN(c2cc(F)c3c(c2)OC[C@@H]2CCCN32)C(=O)O1
- MIC (Staphylococcus aureus [2]): 4 µg/mL (≈ 11.9 µM)
- MIC (Enterococcus faecium): 8 µg/mL (≈ 23.9 µM)
- MIC (Enterococcus faecalis [3]): 4 µg/mL (≈ 11.9 µM)
- MIC (Staphylococcus aureus [4]): 8 µg/mL (≈ 23.9 µM)
- MIC (Enterococcus faecalis [7]): 4 µg/mL (≈ 11.9 µM)
- MIC (Staphylococcus aureus [5]): 4 µg/mL (≈ 11.9 µM)
